# High-throughput results: PubChem, several laboratories
# aDG glyco act – activators of alpha-DG glycosylation, primary screen, uHTS, Pro5-aDG cells, AlphaScreen; actives 0.22% (n = 360,000); alpha-DG glycosylation AlphaScreen (IIH6); 0% Pro5, 100% B10-LARGE cell signal; activation, % at 10 µM;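 active = activation of at least 8% versus controls, or a plate z-score of at least 8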;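 also: Pro5 are CHO cells carrying HIG-tagged alpha-DG that lacks glycosylation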
# PKA-R2B act – activators of PKA-R2B holoenzyme, primary screen, biochemical, fluorescence polarization, Cy5-IP20, human. PKA-R2B holoenzyme dissociation; R2B truncated from residue 108, S112A mutant; 0% DMSO only, 100% 113 µM cGMP. activation, % at 11.4 µM. actives 0.079% (n = 340,000). AID 504700, 2011;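 active = activation above a cutoff set at the mean over all compounds plus 3 SD, cut at about 18% in these data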;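 also: higher means more holoenzyme dissociation and a rise in polarization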
# UCH37 inh – inhibitors of human UCH37 deubiquitinase, primary screen, biochemical, Ub-AMC cleavage, fluorescence | AID 588478, 2011 | purified proteasome/UCH37 | inhibition, % (no concentration beside the values) | Ubiquitin carboxyl-terminal hydrolase isozyme L5 (Homo sapiens), Q9Y5K5 | actives 0.33% (n = 330,000);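 active = mean inhibition over replicate wells above about 20%, limit read from the data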;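 also: 0% = compound-free wells with enzyme and 100% = wells lacking proteasome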
# Target sequence (Q9Y5K5 whole entry, looked up): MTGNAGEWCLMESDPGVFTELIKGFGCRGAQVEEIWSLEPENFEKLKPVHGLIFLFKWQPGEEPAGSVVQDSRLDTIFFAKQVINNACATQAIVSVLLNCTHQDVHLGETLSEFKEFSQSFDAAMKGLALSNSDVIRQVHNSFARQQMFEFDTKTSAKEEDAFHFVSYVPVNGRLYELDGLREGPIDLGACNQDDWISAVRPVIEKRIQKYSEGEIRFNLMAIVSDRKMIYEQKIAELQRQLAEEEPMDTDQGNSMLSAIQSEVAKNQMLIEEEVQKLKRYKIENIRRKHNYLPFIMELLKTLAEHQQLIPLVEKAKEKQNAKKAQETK
#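 System: Proteasome-associated human UCH37 deubiquitinase; Input: 0.15 nM proteasome in added enzyme buffer; Also added: Ub-AMC substrate from 1 µM stock; Incubation: 30 min compound-proteasome preincubation then 25 min substrate reaction, room temperature; Detection: fluorescence, ex 355 nm, em 460 nm; Read-out: % inhibition of Ub-AMC cleavage fluorescence; Benchmarks: no-proteasome and no-compound wells.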
# Fh CTSL1 inh – Fasciola hepatica cathepsin L1 inhibitors, primary screen, counter-screen for PFM18AAP inhibitor project, biochemical, QFRET, fluorogenic peptide substrate. recombinant F. hepatica cathepsin L1, Z-Leu-Arg-MCA fluorescence. inhibition, % at 5.96 µM. actives 0.49% (n = 300,000);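 active = inhibition above the mean of all tested compounds plus 3 SD, set per screening campaign, cut at about 17% in these data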;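 also: 0% = plate median of test compound wells and 100% = 1 µM Z-Phe-Ala-diazomethylketone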
# PKA-R1A act – activators of PKA-R1A holoenzyme, primary screen, biochemical, fluorescence polarization, Cy5-IP20, bovine R1A, mouse PKAc; PKA-R1A dissociation; scaled: DMSO 0%, 113 µM cGMP 100%; cAMP-dependent protein kinase type I-alpha regulatory subunit (Bos taurus) + …; actives 0.083% (n = 340,000); activation, % at 11.4 µM;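 active = percent activation above the mean of all tested compounds plus 3 SD, cut at about 19% in these data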;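 also: higher means more PKAc released from R1A so a rise in polarization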
# * marks the source's active call; other numbers are inactive results; i = inactive; . = no result shown. In the library only some 0.94% were active in any assay of this set; here they are far more common.
SMILES,aDG glyco act,PKA-R2B act,UCH37 inh,Fh CTSL1 inh,PKA-R1A act
Cc1ccc(NC(=O)COC(=O)Cn2nc(C)c([N+](=O)[O-])c2C)c([N+](=O)[O-])c1,0,13,2,-5,7
S=C1Cc2ccccc2N1,0,5,81*,.,-3
Cc1ccccc1NN=Cc1sc(=O)n(Cc2cccc(C(=O)O)c2)c1Cl,.,.,14,.,.
O=[N+]([O-])c1ccccc1C=Nn1c(C(F)(F)F)n[nH]c1=S,.,.,4,.,.
O=C(CNC(=O)c1ccccc1O)NN=Cc1ccccn1,.,.,4,.,.
Cc1csc(N)n1,0,-6,21*,0,-9
CCOC(=O)c1c(-c2ccc(C)o2)csc1NC(=O)COC(=O)c1ccc(NC(N)=O)cc1,0,-6,-5,19*,-5
CCC(=NNC(=O)c1csc(C)c1C)c1cccs1,.,.,6,.,.
COc1cccc(C=NNC(=O)CN(C)S(=O)(=O)c2ccccc2)c1OC,.,.,-7,.,.
Cc1nc(N2CCCC2)c2nnn(Cc3ccccc3Cl)c2n1,0,0,4,18*,3
CC1=Nc2ccccc2/C1=C/c1nc(-c2ccc(C)s2)oc1O,0,1,5,25*,-5
CC(CC(=O)NCc1ccco1)=NNC(=O)Cc1ccc(Cl)cc1,.,.,32*,.,.
Cc1ccc(C(=O)N/N=C/c2cc(Br)ccc2O)cn1,1,-1,.,19*,-3
CC[n+]1c(/C=C2/C=C(C)CC(C)C2)sc2ccccc21 (centres undefined),0,-8,3,0,-5
Cc1cc2oc(=O)cc(CSc3nc(N)cc(N)n3)c2cc1C(C)C,0,-2,1,0,-3
C=CCn1c(N)c(C(=O)OCC)sc1=S,0,-2,4,1,-6
O=C(NNC1CC(=O)N(c2ccc(Cl)cc2)C1=O)c1ccccn1 (centres undefined),0,-9,26*,-2,-5
O=C(O)/C=C/c1ccc([N+](=O)[O-])o1,0,1,12,3,-11
CCOc1cc(N2CCOCC2)c(OCC)cc1NC(=O)COC(=O)c1cc(C)cc(C)c1,0,-6,5,50*,-1
COc1ccccc1N1CCN(C(=O)c2cc3ccccc3[nH]2)CC1,0,-4,2,18*,0
CCCOc1cccc(C(=O)NN=Cc2coc3ccccc3c2=O)c1,.,.,-34,.,.
CC(=NNC(=O)CSc1ccccn1)c1ccc([N+](=O)[O-])cc1,.,.,2,.,.
COc1cc(C=Nn2cnn(Cc3ccccc3Cl)c2=S)cc(OC)c1OC,.,.,4,.,.
CCOC(=O)c1ccc2c(c1)n(CCO)c(C)[n+]2CC,0,-5,4,0,-11
OC(Cc1ccncc1)(c1ccccc1)c1ccccc1,0,-9,25*,2,-4
SMILES,aDG glyco act,PKA-R2B act,UCH37 inh,Fh CTSL1 inh,PKA-R1A act
Cc1c(C=NNC(=O)c2cc(=O)[nH]c(=O)[nH]2)c2ccccn2c1C(=O)c1ccccc1,.,.,12,.,.
CSCCC(NC(=O)c1ccccc1Br)C(=O)NCC(c1ccco1)N1CCCCC1 (centres undefined),0,12,0,21*,-9
COc1ccc(OC)c(S(=O)(=O)NCC(=O)O)c1,0,-3,2,3,0
Cc1ccc(C)c(NC(=O)CSc2nnc([C@@H](N)Cc3ccccc3)o2)c1,0,-7,0,18*,-2
CSCCC(NS(=O)(=O)c1ccc2c(c1)c(=O)n(C)c(=O)n2C)C(=O)NC1CCN(Cc2ccccc2)CC1 (centres undefined),0,-5,3,40*,-4
O=C(CCSc1ccccn1)c1ccccc1,1,-12,1,19*,-12
C=CCn1c(N=Cc2ccc(N(C)C)cc2)nc2ccccc21,.,.,4,.,.
COc1cccc(C=NNc2nncc(-c3ccccc3)n2)c1,.,.,2,.,.
CC(NC(=O)C1CC=CCC1C(=O)O)C1CC2CCC1C2 (centres undefined),0,0,0,-1,-15
COc1cc([N+](=O)[O-])ccc1-c1ccc(/C=N\n2cnnc2)o1,0,-6,.,.,3
COc1cc(C=NNc2ccc(S(=O)(=O)Nc3ccccc3C(=O)O)cc2[N+](=O)[O-])ccc1O,0,10,22*,.,1
C/C(C=NNC(=O)c1cc(-c2ccc(Cl)cc2)nc2ccccc12)=C\c1ccco1,.,.,0,.,.
CC1(C)CC(=O)C2=C(C1)OC1=C(C(=O)CC(C)(C)C1)C2c1ccc(O)c([N+](=O)[O-])c1,0,-2,6,18*,0
Cc1occc1C(=O)NNC(=S)NCc1ccccc1,0,0,6,17*,-1
Cc1cc(NC(=O)/C=C/c2ccccc2)c(C(C)C)cc1O,0,14,0,1,1
O=C(NN=Cc1ccncc1)c1ccccc1,.,.,31*,.,.
Nc1cc(S(=O)(=O)O)cc2ccc(S(=O)(=O)O)cc12,0,-2,i,.,0
CC(=O)Nc1cc(OC(C)=O)c2nonc2c1OC(C)=O,1,2,8,110*,-1
NC(=NN=Cc1cccc(O)c1)c1nonc1N,.,.,7,.,.
COc1cc(C2N=C(c3ccccc3)NO2)cc(Br)c1O (centres undefined),0,6,-2,3,-1
Nc1c(C(=O)c2ccccc2)sc(Nc2ccccc2)c1S(=O)(=O)c1ccccc1,0,-10,-7,19*,-2
CC1(C)CC(=NNC(=O)c2n[nH]c3c2CCC3)CC(C)(C)N1,0,8,31*,-2,8
COc1ccc(C(=O)Oc2ccc(C=NNC(=O)c3ccccc3OC)cc2[N+](=O)[O-])cc1,.,.,0,.,.
COc1ccccc1CNC(=O)CCS(=O)(=O)c1ccc(Cl)cc1,0,-3,1,29*,-5
COc1ccc([C@@H]2CC(=O)c3c(O)cc(O)cc3O2)cc1O,0,-3,4,1,-4
O=C(CCl)N1N=C(c2cccs2)CC1c1ccco1 (centres undefined),0,-6,-2,27*,10
C=CCNC(=O)c1ccc(-c2nc(-c3ccccc3)cs2)cc1,2,4,-10,1,-7
CCCN1Cc2cccc(C(=O)NCc3cccs3)c2C1=O,0,-8,1,18*,-1
Cc1ccc(/C=C/C(=O)N2CCN(S(=O)(=O)c3c(C)c(C)cc(C)c3C)CC2)o1,0,-9,2,43*,-6
COc1cc(C2C(C(=O)c3ccc(C)o3)=C(O)C(=O)N2c2cc(C)on2)cc(OC)c1OC (centres undefined),0,-1,2,0,2
